Experimental data from ChEMBL document CHEMBL2046284, “N-Pyridyl and Pyrimidine Benzamides as KCNQ2/Q3 Potassium Channel Openers for the Treatment of Epilepsy” (ACS Med Chem Lett, 2011).
Active and inactive are the calls of the source. The calls are words filed in the database; no cut-off is given here.

Legend:
[1] = target: Voltage-gated potassium channel, IKs; KCNQ1(Kv7.1)/KCNE1(MinK) (Homo sapiens, UniProt P15382+P51787); experiment: Antagonist activity at KCNQ1/MINK expressed in CHO cells assessed as inhibition of KCl-induced 86Rb+ efflux incubated for 10 mins prior to KCl-induction by liquid scintillation counting; type: functional, cell-based
Chain of Voltage-gated potassium channel, IKs; KCNQ1(Kv7.1)/KCNE1(MinK) (P51787 whole entry): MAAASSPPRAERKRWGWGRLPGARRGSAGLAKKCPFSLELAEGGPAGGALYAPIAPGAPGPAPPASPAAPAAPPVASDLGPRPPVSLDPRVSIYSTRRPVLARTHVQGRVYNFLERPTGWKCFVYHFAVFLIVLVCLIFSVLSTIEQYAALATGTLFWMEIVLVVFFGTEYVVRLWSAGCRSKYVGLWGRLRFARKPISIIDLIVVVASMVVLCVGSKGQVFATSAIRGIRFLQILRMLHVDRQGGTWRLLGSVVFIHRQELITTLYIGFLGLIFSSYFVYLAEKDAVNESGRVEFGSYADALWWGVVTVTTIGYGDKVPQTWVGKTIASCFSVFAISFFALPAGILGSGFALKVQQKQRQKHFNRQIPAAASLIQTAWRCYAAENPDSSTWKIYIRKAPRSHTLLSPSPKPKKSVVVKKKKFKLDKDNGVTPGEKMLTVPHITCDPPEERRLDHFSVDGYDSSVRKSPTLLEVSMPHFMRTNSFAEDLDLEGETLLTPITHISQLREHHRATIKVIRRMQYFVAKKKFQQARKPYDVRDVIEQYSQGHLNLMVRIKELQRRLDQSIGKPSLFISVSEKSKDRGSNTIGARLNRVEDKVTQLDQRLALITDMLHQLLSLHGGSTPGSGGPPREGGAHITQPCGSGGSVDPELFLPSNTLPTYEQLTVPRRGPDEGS

[2] = target: Voltage-gated potassium channel, KQT; KCNQ2(Kv7.2)/KCNQ3(Kv7.3) (Homo sapiens, UniProt O43525+O43526); experiment: Agonist activity at KCNQ2/KCNQ3 expressed in CHO cells assessed as increase in KCl-induced 86Rb+ efflux incubated for 10 mins prior to KCl-induction by liquid scintillation counting; type: functional, cell-based
Chain of Voltage-gated potassium channel, KQT; KCNQ2(Kv7.2)/KCNQ3(Kv7.3) (O43526 whole entry): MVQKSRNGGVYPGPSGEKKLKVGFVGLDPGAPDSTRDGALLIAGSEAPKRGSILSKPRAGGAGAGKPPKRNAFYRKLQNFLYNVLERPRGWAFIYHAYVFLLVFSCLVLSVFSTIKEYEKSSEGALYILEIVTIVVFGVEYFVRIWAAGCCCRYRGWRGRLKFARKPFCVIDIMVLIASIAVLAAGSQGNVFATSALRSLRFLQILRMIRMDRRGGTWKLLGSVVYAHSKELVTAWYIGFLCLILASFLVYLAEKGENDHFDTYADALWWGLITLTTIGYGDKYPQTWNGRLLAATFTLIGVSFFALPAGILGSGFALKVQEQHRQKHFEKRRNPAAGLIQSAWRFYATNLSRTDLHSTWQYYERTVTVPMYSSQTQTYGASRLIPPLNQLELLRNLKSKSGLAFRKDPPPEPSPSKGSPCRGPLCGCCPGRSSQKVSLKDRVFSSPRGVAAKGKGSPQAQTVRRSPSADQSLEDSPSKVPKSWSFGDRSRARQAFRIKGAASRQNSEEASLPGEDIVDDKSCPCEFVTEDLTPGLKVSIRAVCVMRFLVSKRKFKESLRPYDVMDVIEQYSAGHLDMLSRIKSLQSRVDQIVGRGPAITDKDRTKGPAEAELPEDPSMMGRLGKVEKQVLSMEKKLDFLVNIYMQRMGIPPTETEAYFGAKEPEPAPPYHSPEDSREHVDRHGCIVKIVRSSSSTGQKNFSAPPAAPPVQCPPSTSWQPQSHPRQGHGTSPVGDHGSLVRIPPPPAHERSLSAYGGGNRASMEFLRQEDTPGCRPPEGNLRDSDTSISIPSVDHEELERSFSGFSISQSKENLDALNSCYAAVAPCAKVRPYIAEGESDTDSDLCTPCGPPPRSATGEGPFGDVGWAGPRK
Chain of Voltage-gated potassium channel, KQT; KCNQ2(Kv7.2)/KCNQ3(Kv7.3) (O43525 whole entry): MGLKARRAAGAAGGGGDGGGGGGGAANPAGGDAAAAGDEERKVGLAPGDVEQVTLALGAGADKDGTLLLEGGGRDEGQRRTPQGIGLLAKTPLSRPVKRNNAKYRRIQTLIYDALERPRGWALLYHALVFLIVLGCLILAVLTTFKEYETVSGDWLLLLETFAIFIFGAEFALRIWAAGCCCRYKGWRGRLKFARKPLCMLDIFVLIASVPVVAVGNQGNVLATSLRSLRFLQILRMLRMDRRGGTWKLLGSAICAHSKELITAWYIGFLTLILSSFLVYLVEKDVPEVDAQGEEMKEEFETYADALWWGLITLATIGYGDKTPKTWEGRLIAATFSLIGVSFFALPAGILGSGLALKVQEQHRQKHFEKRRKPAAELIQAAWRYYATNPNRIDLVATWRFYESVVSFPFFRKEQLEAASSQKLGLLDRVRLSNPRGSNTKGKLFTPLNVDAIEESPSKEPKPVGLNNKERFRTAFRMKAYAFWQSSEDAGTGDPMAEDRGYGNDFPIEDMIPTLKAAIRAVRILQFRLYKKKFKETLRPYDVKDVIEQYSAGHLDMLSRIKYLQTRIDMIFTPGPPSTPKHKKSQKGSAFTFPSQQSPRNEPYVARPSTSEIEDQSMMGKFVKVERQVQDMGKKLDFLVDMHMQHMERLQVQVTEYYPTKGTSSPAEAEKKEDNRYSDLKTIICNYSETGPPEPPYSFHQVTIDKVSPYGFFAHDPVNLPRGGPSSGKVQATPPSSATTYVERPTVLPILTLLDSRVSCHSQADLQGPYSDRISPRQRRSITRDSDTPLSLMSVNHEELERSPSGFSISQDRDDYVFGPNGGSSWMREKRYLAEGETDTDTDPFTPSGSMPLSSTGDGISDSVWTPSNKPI

[3] = Agonist activity at KCNQ expressed in CHO cells assessed as increase in KCl-induced 86Rb+ efflux incubated for 10 mins prior to KCl-induction by liquid scintillation; type: functional, cell-based
[4] = target: Voltage-gated potassium channel KCNQ3/KCNQ5 (Homo sapiens, UniProt O43525+Q9NR82); experiment: Agonist activity at KCNQ3/KCNQ5 expressed in CHO cells increase in KCl-induced 86Rb+ efflux incubated for 10 mins prior to KCl-induction by liquid scintillation counting; type: functional, cell-based
Chain of Voltage-gated potassium channel KCNQ3/KCNQ5 (O43525 whole entry): as above
Chain of Voltage-gated potassium channel KCNQ3/KCNQ5 (Q9NR82 whole entry): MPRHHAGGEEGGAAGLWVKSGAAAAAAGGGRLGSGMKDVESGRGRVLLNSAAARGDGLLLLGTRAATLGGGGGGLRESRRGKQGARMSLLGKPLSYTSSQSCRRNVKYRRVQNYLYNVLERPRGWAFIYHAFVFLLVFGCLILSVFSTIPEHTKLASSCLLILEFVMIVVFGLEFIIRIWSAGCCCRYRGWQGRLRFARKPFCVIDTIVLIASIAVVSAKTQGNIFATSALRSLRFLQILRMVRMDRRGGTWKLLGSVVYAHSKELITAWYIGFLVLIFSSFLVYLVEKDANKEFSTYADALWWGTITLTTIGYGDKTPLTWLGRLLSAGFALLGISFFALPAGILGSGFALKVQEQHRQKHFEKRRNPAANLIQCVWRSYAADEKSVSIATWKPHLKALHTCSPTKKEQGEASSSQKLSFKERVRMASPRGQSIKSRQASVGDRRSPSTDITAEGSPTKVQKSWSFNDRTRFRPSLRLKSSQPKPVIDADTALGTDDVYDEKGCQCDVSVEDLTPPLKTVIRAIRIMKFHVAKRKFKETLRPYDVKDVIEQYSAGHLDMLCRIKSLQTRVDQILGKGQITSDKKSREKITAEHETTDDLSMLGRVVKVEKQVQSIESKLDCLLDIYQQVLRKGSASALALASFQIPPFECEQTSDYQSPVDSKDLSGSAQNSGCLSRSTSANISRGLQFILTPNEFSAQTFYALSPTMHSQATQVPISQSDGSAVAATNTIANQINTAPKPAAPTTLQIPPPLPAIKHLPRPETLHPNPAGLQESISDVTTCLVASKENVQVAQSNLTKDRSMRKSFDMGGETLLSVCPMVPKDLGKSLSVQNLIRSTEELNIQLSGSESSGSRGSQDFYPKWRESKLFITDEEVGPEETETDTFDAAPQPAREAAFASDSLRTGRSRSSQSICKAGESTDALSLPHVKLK

[5] = Activity at GABA(A) gated channel at 10 uM
[6] = Inhibition of L-type calcium channel
[7] = system: Rattus norvegicus; experiment: Antiepileptic activity in po dosed Sprague-Dawley rat assessed as latency in PTZ-induced seizure administered 30 mins prior to PTZ-challenge measured up to 15 minutes; type: functional
[8] = Tmax in Sprague-Dawley rat at 2 mg/kg, po; type: ADME, organism-based; parameters: dose 2 mg/kg, route oral; details: in vivo
[9] = system: Rattus norvegicus; experiment: Volume of distribution during terminal phase in Sprague-Dawley rat at 2 mg/kg, iv; type: ADME, organism-based; parameters: dose 2 mg/kg, route intravenous; details: in vivo
Outline: (§1)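 Rats received a single 2 mg/kg intravenous dose. Half-life and clearance were determined, and volume of distribution (Vz) was calculated from the terminal phase.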

[10] = Half life in Sprague-Dawley rat at 2mg/kg, iv; type: ADME, organism-based; details: in vivo; outline: as §1
[11] = Oral bioavailability in Sprague-Dawley rat at 2 mg/kg; type: ADME, organism-based; details: in vivo
[12] = system: Rattus norvegicus; experiment: Antiepileptic activity in po dosed Wistar rat assessed as latency in maximum electric shock-induced hind limb extension administered 30 mins prior to electric shock-challenge measured up to 6 secs; type: functional; details: Hindlimb
[13] = target: Voltage-gated inwardly rectifying potassium channel KCNH2 (Homo sapiens, UniProt Q12809); experiment: Inhibition of human ERG
Chain of Voltage-gated inwardly rectifying potassium channel KCNH2 (Q12809 whole entry): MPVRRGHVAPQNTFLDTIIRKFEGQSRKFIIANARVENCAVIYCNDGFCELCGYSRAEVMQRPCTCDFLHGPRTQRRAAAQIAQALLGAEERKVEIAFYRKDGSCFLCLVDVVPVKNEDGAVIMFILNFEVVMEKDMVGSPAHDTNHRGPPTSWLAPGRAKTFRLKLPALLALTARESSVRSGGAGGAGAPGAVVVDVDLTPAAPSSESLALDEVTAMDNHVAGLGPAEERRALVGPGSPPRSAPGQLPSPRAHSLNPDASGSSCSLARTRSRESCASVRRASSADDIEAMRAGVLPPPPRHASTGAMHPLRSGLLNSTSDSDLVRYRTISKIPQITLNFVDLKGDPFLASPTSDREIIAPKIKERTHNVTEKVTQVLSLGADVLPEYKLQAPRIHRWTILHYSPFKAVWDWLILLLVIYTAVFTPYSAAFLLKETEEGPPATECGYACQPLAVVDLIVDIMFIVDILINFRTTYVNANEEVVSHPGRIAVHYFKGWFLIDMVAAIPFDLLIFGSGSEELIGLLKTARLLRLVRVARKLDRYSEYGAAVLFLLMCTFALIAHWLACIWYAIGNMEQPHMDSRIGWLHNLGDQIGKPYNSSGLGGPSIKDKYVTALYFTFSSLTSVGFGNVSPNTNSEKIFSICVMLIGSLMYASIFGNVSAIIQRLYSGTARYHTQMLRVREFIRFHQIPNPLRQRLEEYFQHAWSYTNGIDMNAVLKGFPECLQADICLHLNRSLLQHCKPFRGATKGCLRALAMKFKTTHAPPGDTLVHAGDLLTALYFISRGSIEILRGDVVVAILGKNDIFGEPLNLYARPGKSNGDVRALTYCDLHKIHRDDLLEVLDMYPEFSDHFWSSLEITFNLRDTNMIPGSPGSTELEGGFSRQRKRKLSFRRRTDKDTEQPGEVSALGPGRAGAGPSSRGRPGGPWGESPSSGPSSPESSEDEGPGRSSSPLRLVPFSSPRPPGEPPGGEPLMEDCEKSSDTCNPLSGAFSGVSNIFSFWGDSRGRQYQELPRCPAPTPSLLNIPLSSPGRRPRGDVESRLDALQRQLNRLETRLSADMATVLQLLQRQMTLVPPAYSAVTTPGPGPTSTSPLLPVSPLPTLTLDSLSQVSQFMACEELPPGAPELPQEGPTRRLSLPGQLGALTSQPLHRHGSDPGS

[14] = Clearance in Sprague-Dawley rat at 2mg/kg, iv; type: ADME, organism-based; details: in vivo; outline: as §1
[15] = Selectivity ratio of EC50 for KCNQ3/KCNQ5 to EC50 for KCNQ2/KCNQ3
[16] = target: Sodium channel protein type 5 subunit alpha (Homo sapiens, UniProt Q14524); experiment: Inhibition of NaV1.5
[17] = system: Rattus norvegicus; experiment: Toxicity in po dosed rat assessed as nonhemolytic anemia after 14 days; type: organism-based; details: in vivo, 336 h
[18] = system: Rattus norvegicus; experiment: Toxicity in rat assessed as nonhemolytic anemia after 28 days administered with repeated doses; type: organism-based; details: in vivo, 672 h
[19] = system: Cynomolgus monkey; experiment: Toxicity in cynomolgus monkey assessed as nonhemolytic anemia after 28 days administered with repeated doses; type: organism-based, Macaca fascicularis; details: in vivo, 672 h

Row | Compound | IC50 [1] [µM] | EC50 [2] [µM] | also measured
1 | O=C(Nc1ccc(Cl)nc1)c1ccc(F)cc1 | 66 | 0.98 | 
2 | O=C(Nc1cccnc1)c1ccc(Cl)c(Cl)c1 |  |  | EC50 [3]: 6 µM
3 | N#Cc1ccc(C(=O)Nc2ccc(Cl)nc2)cc1F | 51 | 1.1 | 
4 | Cc1ccc(C(=O)Nc2cnc(Cl)nc2)cc1F | 93 | 0.6 | EC50 [4]: 10 µM
5 | COc1cccc(C(=O)Nc2ccc(Cl)nc2)c1 |  | 5.5 | 
6 | O=C(Nc1ccc(Cl)nc1)c1cccc(C(F)(F)F)c1 | 5.8 | 0.39 | 
7 | O=C(Nc1ccc(O)nc1)c1ccc(F)c(F)c1 |  | > 10 | 
8 | O=C(Nc1ccccc1)c1ccc(Cl)c(Cl)c1 |  |  | EC50 [3]: > 10 µM
9 | O=C(Nc1ccc(Cl)nc1)c1ccc(S(=O)(=O)Cc2ccc(F)cc2)c(F)c1 | > 100 | 0.16 | 
10 | O=C(Nc1cnc(Cl)nc1)c1ccc(F)c(F)c1 | > 100 | 0.69 | Activity [5]: inactive; IC50 [6]: > 30 µM; ED50 [7]: < 1 mg/kg; Tmax [8]: 30 min; Vz/F [9]: 1.804 L/kg; half-life [10]: 72 min; bioavailability [11]: 63%; ED50 [12]: 1.5 mg/kg; IC50 [13]: > 30 µM; clearance [14]: 17.3 mL/min/kg; Ratio EC50 [15]: 20; IC50 [16]: > 30 µM; EC50 [4]: 14.3 µM
11 | CC(C)CS(=O)(=O)c1ccc(C(=O)Nc2ccc(Cl)nc2)cc1F | 54 | 0.26 | 
12 | O=C(Nc1ccc(Cl)nc1)c1ccc(F)c(C(F)(F)F)c1 | 3.4 | 0.42 | 
13 | O=C(Nc1ccc(Cl)nc1)c1ccc(F)c(Cl)c1 | 22 | 0.19 | 
14 | CCOc1ccc(C(=O)Nc2ccc(Cl)nc2)cc1F | > 100 | 0.57 | 
15 | N#Cc1cccc(C(=O)Nc2ccc(Cl)nc2)c1 |  | > 10 | 
16 | O=C(Nc1ccc(Cl)nc1)c1ccc(F)c(F)c1 | 41 | 0.38 | ED50 [7]: 2.2 mg/kg; Activity [17]: Toxic; ED50 [12]: 1.5 mg/kg; Activity [18]: Toxic; Activity [19]: Toxic
17 | O=C(Nc1ccc(Cl)nc1)c1ccc(C(F)(F)F)c(F)c1 | 3.4 | 0.37 | 
18 | CC(C)Sc1ccc(C(=O)Nc2ccc(Cl)nc2)cc1F | 5.8 | 0.11 | 
19 | O=C(Nc1ccc(Cl)nc1)c1cccc(F)c1F |  | > 10 | 
20 | O=C(Nc1ccc(Cl)nc1)c1cccc(F)c1 | 77 | 1.1 | 
21 | N#Cc1ccc(NC(=O)c2ccc(F)c(F)c2)cn1 |  | 10 | 
22 | O=C(Nc1ccc(Cl)nc1)c1ccc(Cl)cc1 | 15 |  | 
23 | O=C(Nc1ccc(Cl)nc1)c1ccc(-c2ccccc2)cc1 | > 30 | 0.26 | 
24 | O=C(Nc1ccc(Cl)nc1)c1ccccc1 | > 100 | 1.6 | 
25 | O=C(Nc1ccc(Cl)nc1)c1ccc(C(F)(F)F)cc1 | 2.9 | 0.32 | 
26 | Cc1ccc(C(=O)Nc2ccc(Cl)nc2)cc1F | 33 | 0.28 | 
27 | O=C(Nc1ccc(Cl)nc1)c1ccc(Oc2ccccc2)c(F)c1 | 1.3 | 0.03 | 
28 | O=C(Nc1cnc(Cl)nc1)c1cccc(C(F)(F)F)c1 | 35 | 4.3 | EC50 [4]: 28 µM

Row | Compound | IC50 [1] [µM] | EC50 [2] [µM] | also measured
29 | O=C(Nc1ccc(Cl)nc1)c1ccc(Sc2ccc(F)cc2)c(F)c1 | > 100 | 0.08 | 
30 | O=C(Nc1ccc(N2CCOCC2)nc1)c1ccc(F)c(F)c1 |  | 7.8 | 
31 | O=C(Nc1cnc(Cl)nc1)c1cccc(Cl)c1 | 78 | 1.1 | EC50 [4]: 14 µM
32 | O=C(Nc1ccc(Cl)nc1)c1ccc(S(=O)(=O)c2ccc(F)cc2)c(F)c1 | > 100 | 0.07 | 
33 | O=C(Nc1ccccn1)c1ccc(Cl)c(Cl)c1 |  |  | EC50 [3]: > 10 µM
34 | O=C(Nc1ccc(Cl)nc1)c1ccc(SCc2ccc(F)cc2)c(F)c1 | > 100 | 1.6 | 
35 | COc1ccc(NC(=O)c2ccc(F)c(F)c2)cn1 |  | > 10 | 
36 | NS(=O)(=O)c1ccc(C(=O)Nc2ccc(Cl)nc2)cc1 |  | > 10 | 
37 | O=C(Nc1cnc(Cl)nc1)c1ccc(Cl)c(F)c1 | 49 | 0.41 | EC50 [4]: 9 µM
38 | Cc1ccc(C(=O)Nc2ccc(Cl)nc2)cc1C | > 100 | 0.69 | 
39 | Cc1ccc(NC(=O)c2ccc(F)c(F)c2)cn1 |  | 6.8 | 
40 | O=C(Nc1ccc(Cl)nc1)c1ccc(Cl)c(Cl)c1 | 17 | 0.67 | 
41 | O=C(Nc1ccc(N2CCCC2)nc1)c1ccc(F)c(F)c1 |  | 0.48 | 
42 | CC(C)Oc1ccc(C(=O)Nc2ccc(Cl)nc2)cc1F | > 100 | 0.17 | 
43 | O=C(Nc1ccc(NC2CC2)nc1)c1ccc(F)c(F)c1 |  | 2.7 | 
44 | CC(C)CSc1ccc(C(=O)Nc2ccc(Cl)nc2)cc1F | > 100 | 0.14 | 
45 | O=C(Nc1ccc(Cl)nc1)c1ccccc1F |  | > 10 | 
46 | COc1ccc(C(=O)Nc2ccc(Cl)nc2)cc1F | > 100 | 3.2 | 
47 | CSc1ccc(NC(=O)c2ccc(F)c(F)c2)cn1 |  | > 10 | 
48 | O=C(Nc1cnc(Cl)nc1)c1cccc(F)c1 | > 100 | 7.2 | EC50 [4]: 23 µM
49 | O=C(Nc1ccc(Cl)nc1)c1cccc(Cl)c1 | 41 | 0.27 | 
50 | O=C(Nc1ccc(Cl)nc1)c1ccc(Oc2ccccc2)cc1 | 1.9 | 0.01 | 
51 | O=C(Nc1ccncc1)c1ccc(Cl)c(Cl)c1 |  |  | EC50 [3]: > 10 µM
52 | O=C(Nc1ccc(C(F)(F)F)nc1)c1ccc(F)c(F)c1 |  | > 10 | 
53 | O=C(Nc1ccc(F)nc1)c1ccc(F)c(F)c1 |  | 4.8 | 
54 | O=C(Nc1ccc(Cl)nc1)c1ccc(NCCc2ccccc2)c(F)c1 | > 100 | 0.18 | 
55 | O=C(Nc1ccc(Cl)nc1)c1ccc(Cl)c(F)c1 | 15 | 0.08 | 
